Data taken from ChEMBL document CHEMBL1144865, “N-aminoimidazole derivatives inhibiting retroviral replication via a yet unidentified mode of action” (J Med Chem, 2003).
pIC50: −log10 of the molar value.

What was measured:
[1] = tested on: Human immunodeficiency virus 2; experiment: Concentration required to inhibit the viral (HIV-2 ROD) cytopathic effect by 50% in MT-4 cells.; assay type: functional, organism-based, MT4; conditions: Human immunodeficiency virus 2, MT4
Outline: (§1)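 Virus-infected MT-4 cells cultured with serial compound dilutions; viability measured 5 days after infection by MTT tetrazolium colorimetric read-out. The value is the concentration protecting 50% of cells from viral cytopathic effect. Averages ± SD from at least two independent experiments. HIV-2 and SIV stocks came from infected MT-4 culture supernatants.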

C3H/3T3 [2] = experiment: Tested for minimum inhibitory concentration against MSV-Induced transformation of C3H/3T3 embryo murine fibroblast in vitro; assay type: functional; conditions: Mus musculus
Outline: (§2)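 C3H/3T3 cells seeded at 20 000 cells/mL and incubated 24 h, then infected with 80 focus-forming units of MSV for 120 min. Medium was then replaced with fresh medium containing test compound. Transformation was scored microscopically after 6 days.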

C3H/3T3 [3] = experiment: Tested for inhibitory concentration against MSV-Induced transformation of C3H/3T3 embryo murine fibroblast in vitro; assay type: functional, cell-based; conditions: Mus musculus; outline: as §2
[4] = tested on: Human immunodeficiency virus 1; experiment: Concentration required to inhibit the viral (HIV-1 NL4.3 strain) cytopathic effect by 50% in MT-4 cells.; assay type: functional, organism-based; conditions: Human immunodeficiency virus 1, MT4; outline: as §1
[5] = tested on: Simian immunodeficiency virus; experiment: Concentration required to inhibit the viral (SIV mac251) cytopathic effect by 50% in MT-4 cells.; assay type: functional, organism-based, MT4; conditions: Simian immunodeficiency virus, mac251, MT4; outline: as §1
[6] = tested on: Human immunodeficiency virus 1; experiment: Concentration required to inhibit the viral (HIV-1 NNRTI resistant strain) cytopathic effect by 50% in MT-4 cells.; assay type: functional, organism-based; conditions: Human immunodeficiency virus 1, MT4
Outline: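 MT-4 cells infected with HIV-1(III_B)-derived strain S0561945 (K103N + Y181C RT mutations, NNRTI-resistant). Cultured with varying compound concentrations; viability read on day 5 post-infection by MTT tetrazolium colorimetry. Value is the concentration giving 50% protection against virus-induced cytopathic effect. Cytotoxicity measured in parallel on mock-infected cells at day 5. Averages ± SD from at least two independent experiments.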

[7] = tested on: Human immunodeficiency virus 1; experiment: Concentration required to inhibit the viral (HIV-1 IIIB strain) cytopathic effect by 50% in MT-4 cells.; assay type: functional, organism-based; conditions: Human immunodeficiency virus 1, MT4; outline: as §1
MT4 [8] = experiment: (§3) Concentration that reduced the MT-4 cell viability by 50%.; assay type: functional, Homo sapiens; conditions: Homo sapiens, MT4
Outline: (§4)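 Mock-infected MT-4 cells, run in parallel with the antiviral assay, were exposed to compound. Viability on day 5 was read by MTT colorimetry. The value is the concentration lowering viability by 50%. Averages ± SD from at least two independent experiments.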

[9] = biological target: Human immunodeficiency virus type 1 reverse transcriptase (Human immunodeficiency virus 1) (UniProt Q72547); experiment: Tested for the concentration required to inhibit recombinant HIV-1 reverse transcriptase using polyrA.oligodT as the template primer
Outline: (§5)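 Recombinant HIV-1 RT assay. Template primer and labelled substrate were poly(rA).oligo(dT) with [³H]dTTP, or poly(rC).oligo(dG) with [³H]dGTP. Each radiolabelled dNTP was at 2.5 μM final in the reaction mixture.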

[10] = biological target: Human immunodeficiency virus type 1 reverse transcriptase (Human immunodeficiency virus 1) (UniProt Q72547); experiment: Tested for the concentration required to inhibit recombinant HIV-1 reverse transcriptase using polyrC.oligodG as the template primer; outline: as §5
MT4 [11] = experiment: as §3; assay type: functional, cell-based; conditions: Homo sapiens; outline: as §4

| Structure (SMILES) | pIC50 [1] | MIC (C3H/3T3 [2]) [µM] | pIC50 (C3H/3T3 [3]) | pIC50 [4] | pIC50 [5] | pIC50 [6] | pIC50 [7] | CC50 (MT4 [8]) [µM] | Concentration [9] [µM] | Concentration [10] [µM] | CC50 (MT4 [11]) [µM] |
| --- | --- | --- | --- | --- | --- | --- | --- | --- | --- | --- | --- |
| Cc1ccc(NN2C(S)=NC(C)C2c2ccccc2)cc1C (stereo not drawn) | < 4.26 | > 64.6 | < 4.19 | 5.45 | 4.99 | < 4.26 | 5.03 | 55.6 |  |  |  |
| Cc1nc(S)n(Nc2cccc(Cl)c2)c1-c1cccc(Cl)c1 | 5.41 | > 11.4 | < 4.94 | 5.61 | 5.91 | 5.73 | 5.30 | 30.9 |  |  |  |
| Cc1cccc(NN2C(S)=NC(C)C2c2ccccc2)c1 (stereo not drawn) | < 4.45 | > 67.7 | < 4.17 | 5.66 | 5.19 | 4.58 | 5.81 | 88.2 | 125 | 105 |  |
| CCC1N=C(S)N(Nc2cccc(Cl)c2)C1c1ccccc1 (stereo not drawn) | < 4.41 | > 12.1 | < 4.92 | < 4.41 | 5.41 | < 4.41 | 5.04 | 39 |  |  |  |
| CC(=O)c1ccc(C)cc1NC(C(N)=O)c1c(Cl)cccc1Cl (stereo not drawn) [LOVIRIDE] | < 5.00 |  |  | 8.22 | < 5.00 | < 5.00 | 7.85 |  |  |  | > 10 |
| Cc1nc(S)n(Nc2cccc(Cl)c2)c1-c1ccccc1 | 5.09 | > 63.3 | 4.42 | 5.05 | 5.09 | 5.01 | 5.19 | 66.7 |  |  |  |
